Most compounds without a hit are left out; they make up all but 5.7% or so of the library.
Calb FLC: C. albicans growth modulation with fluconazole | AID 1979 | actives 0.57% (n = 300,000) | growth inhibition, % (test concentration not listed) | C. albicans CaCi-2 (fluconazole-resistant clinical isolate) + fluconazole, Alamar Blue growth, 48 h;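 active = growth inhibition above about 58% in most replicates, limit read from the data, passing the limit was not always enough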;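 also: all wells also contain fluconazole at 8 µg/ml as a sub-toxic cotreatment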
CSC inhib: blocks cancer stem cells. inhibition, % at 7.5 µM. actives 1.1% (n = 300,000). cancer stem cell-like cells viability, luminescence; in the data active = inhibition above about 75%; tested in HMLE shEcad cells
T cruzi repl: T. cruzi replication inhibition; inhibition, % (test concentration not listed); actives 1.4% (n = 300,000); T. cruzi beta-gal in NIH3T3, luminescence, 90 h;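 active = mean inhibition across valid replicates above about 55%, limit read from the data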;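 also: signal also drops with host cell toxicity which is not excluded here; higher percent means less beta-gal luminescence so fewer parasites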
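assay system = mouse NIH/3T3 fibroblasts infected with β-gal-expressing T. cruzi Tulahuen C4 | input = 5,000 NIH/3T3 host cells per well | buffer or medium = DMEM plus 2% FBS | timing = 3 h host attachment, then at least 90 h co-culture | measured by = GalScreen luminescence, 60 min | evaluation = luminescence reflecting intracellular parasite burden, expressed as percent inhibition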
SKKanGAS inh: inhibitors of SKKanGAS S. pyogenes growth in kanamycin (SK-promoter or general growth effect); BacTiter-Glo, 6 h; inhibition, % at 7.5 µM; actives 1.3% (n = 300,000);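 active = mean replicate score, as percent of positive control median, at least 50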;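 also: strain carries kanamycin resistance gene driven by streptokinase promoter and grows in 40 µg/ml kanamycin; loss of luminescence reflects streptokinase promoter inhibition or plain growth inhibition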
Beta apoptosis: blocks beta cell apoptosis; INS-1E cytokine-induced death, ATP luminescence, 48 h; percent of positive-control rescue, neutral wells zero; protection from apoptosis, % (no concentration beside the values); actives 0.8% (n = 300,000); AID 435005;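 active = Every replicate reaches about 75%, or at least half do and their mean reaches it too, limit read from the data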;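 also: higher means more ATP so stronger rescue from cytokine killing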
Mdm2 MdmX PPI: human Mdm2/MdmX binding inhibition; O15151+Q00987; SaOS-2 split-luciferase Mdm2/MdmX complementation, luminescence; inhibition, % at 8 µM; actives 3% (n = 330,000); AID 485346;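 active = inhibition of at least 50% at 8 µM in the primary screen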
Target sequence (O15151 whole entry, looked up): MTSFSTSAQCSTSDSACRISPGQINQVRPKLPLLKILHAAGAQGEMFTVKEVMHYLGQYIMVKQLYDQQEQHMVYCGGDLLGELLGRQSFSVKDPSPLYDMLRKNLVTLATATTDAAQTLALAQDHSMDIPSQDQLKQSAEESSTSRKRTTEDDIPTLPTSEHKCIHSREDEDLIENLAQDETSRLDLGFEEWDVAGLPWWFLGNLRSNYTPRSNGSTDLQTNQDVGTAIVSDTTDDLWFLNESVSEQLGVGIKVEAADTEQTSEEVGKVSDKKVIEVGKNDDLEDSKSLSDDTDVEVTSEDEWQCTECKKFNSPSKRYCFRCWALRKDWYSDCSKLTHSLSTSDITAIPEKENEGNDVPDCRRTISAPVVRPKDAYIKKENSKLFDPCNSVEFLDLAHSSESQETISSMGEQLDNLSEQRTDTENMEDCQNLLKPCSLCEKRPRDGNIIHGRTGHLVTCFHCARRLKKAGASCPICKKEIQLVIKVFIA
Target sequence (Q00987 whole entry, looked up): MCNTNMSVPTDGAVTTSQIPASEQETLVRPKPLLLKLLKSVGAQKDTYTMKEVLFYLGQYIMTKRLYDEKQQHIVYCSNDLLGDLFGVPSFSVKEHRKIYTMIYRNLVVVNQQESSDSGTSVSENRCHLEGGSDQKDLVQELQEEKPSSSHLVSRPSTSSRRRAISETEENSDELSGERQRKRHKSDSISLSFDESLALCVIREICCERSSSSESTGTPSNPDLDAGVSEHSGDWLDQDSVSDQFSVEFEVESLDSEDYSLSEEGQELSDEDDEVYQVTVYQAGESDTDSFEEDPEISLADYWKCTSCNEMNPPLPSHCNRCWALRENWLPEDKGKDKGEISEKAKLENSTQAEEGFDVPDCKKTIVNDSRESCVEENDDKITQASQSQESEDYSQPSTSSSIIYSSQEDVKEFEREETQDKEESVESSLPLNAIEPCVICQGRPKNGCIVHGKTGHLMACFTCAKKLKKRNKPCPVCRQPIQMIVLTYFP
Large screens that a line does not name were inactive.

O=C(N/N=C/c1cccc(O)c1)c1ccc(COc2ccccc2Br)cc1	CSC inhib 87.2, SKKanGAS inh 63.2
COc1ccc(CC(=O)Nc2cccc(-c3ccc4nncn4n3)c2)cc1OC	none (no result: CSC inhib)
O=C(CCS(=O)(=O)c1ccccc1)Nc1nnc(C(F)(F)F)s1	Calb FLC 97
CCC(C)(C)n1nnnc1C(c1cccc(C#N)c1)N1CCN(c2cc(C)ccc2C)CC1 (configuration not stated)	T cruzi repl 61.0
CN(C)c1ccc(O)c2c1CC1CC3C(N(C)C)C(=O)C(C(N)=O)=C(O)[C@@]3(O)C(=O)C1=C2O (some centres not stated)	SKKanGAS inh 110 (no result: Calb FLC)
O=C(/C=C/c1ccccc1)Nc1nc(-c2ccncc2)cs1	T cruzi repl 66.2
Cc1ccc(NS(=O)(=O)c2ccc(C(=O)NCc3ccc(S(N)(=O)=O)cc3)cc2)cc1	none (no result: Calb FLC, T cruzi repl, SKKanGAS inh)
CC(=O)NC(c1cccc([N+](=O)[O-])c1)c1c(OC(C)=O)ccc2ccccc12 (configuration not stated)	none (no result: CSC inhib)
Cc1ccccc1OCCCc1c(C)n[nH]c1C	SKKanGAS inh 64
CCC(=O)N1CCN(c2nc(CC)nc3sc4c(c23)CCCC4)CC1	none
CCOc1ccccc1NCc1cc(=O)oc2cc(C)c(O)cc12	none
COc1ccc(/C=C2\SC(=O)N(CC(=O)NNC(=O)c3ccccc3O)C2=O)cc1	none
Cc1nn(C(=O)c2cccnc2)c(C)c1Sc1ccc(Br)cc1	SKKanGAS inh 63.2
O=C(CSc1nnc(-c2ccc3c(c2)OCO3)o1)Nc1ncc(C(F)(F)F)cc1Cl	CSC inhib inconclusive, SKKanGAS inh 98.1
CCC(C)n1c(-c2cccs2)nc2nc3ccccc3nc21 (configuration not stated)	CSC inhib 64
O=C(Nc1ccc([N+](=O)[O-])cc1)Nc1ccc(OC(F)F)c(Cl)c1	CSC inhib 103, Beta apoptosis 132 (no result: Calb FLC, T cruzi repl, SKKanGAS inh, Mdm2 MdmX PPI)
CC(C)(C)C(=O)NC(=S)NNC(=O)C(c1ccccc1)c1ccccc1	Calb FLC 82
COc1cc(/C=C2\SC(=S)N(Nc3ccccc3)C2=O)ccc1O	none (no result: CSC inhib)
Cc1ccccc1OCCCCc1c(C)n[nH]c1C	SKKanGAS inh 95
Cc1onc(-c2ccc(Cl)cc2)c1-c1ccnc(SCC(=O)Nc2cc(Cl)cc(Cl)c2)n1	T cruzi repl 59
COc1ccc(NC(=O)c2ccc(COc3ccccc3Br)o2)c(OC)c1	CSC inhib 92
COc1cc(S(=O)(=O)N2CCC(O)(c3cccc(C(F)(F)F)c3)CC2)ccc1-n1cnnn1	T cruzi repl 60.9
COc1cc(-c2nc(-c3ccc4c(c3)-c3ccccc3S4(=O)=O)c(-c3ccccc3)[nH]2)cc(OC)c1OC	T cruzi repl 58.7
CCOc1ccc(Nc2nc(Cc3nnc(SCC(=O)c4ccc(C)c(C)c4)o3)cs2)cc1	Beta apoptosis 97
O=C(Nc1ccc(-c2csc(Nc3ccc(Cl)cc3)n2)cc1)c1ccccc1	none (no result: Calb FLC, T cruzi repl, SKKanGAS inh)
Cc1cccc(C(=O)NC(=S)NNC(=O)COc2ccc(Cl)cc2)c1	Calb FLC inconclusive, SKKanGAS inh 62 (no result: CSC inhib, Beta apoptosis)
O=C(Oc1ccc(Nc2ncnc3ccccc23)cc1)c1cccnc1	none (no result: CSC inhib, Beta apoptosis, Mdm2 MdmX PPI)
CNC(=O)CN(c1ccc(C23CC4CC(CC(C4)C2)C3)cc1)S(C)(=O)=O	Calb FLC inconclusive
CCC(C)c1ccc2oc(-c3ccc(NC(=O)c4ncn[nH]4)cc3)nc2c1 (configuration not stated)	none
O=C(Nc1ccc(Oc2cccc3ccccc23)cc1)c1ccco1	SKKanGAS inh 79.3
Cc1cc(C(=O)Nc2ccncc2)c2ccccc2n1	none
O=C(CCCCN1CCCCC1)c1ccc2c(c1)Cc1ccccc1-2	T cruzi repl 71.4
Cc1cccc(C)c1NC(=O)COC(=O)COc1ccc2c(C)cc(=O)oc2c1	none
O=c1cc2c(n[nH]1)-c1ccccc1CC2	none
CC(C)Nc1nc(Oc2ccc(Cl)cc2Cl)cc(C(F)(F)F)n1	SKKanGAS inh 79.3 (no result: CSC inhib)
NC(=O)CSc1nc2ccccc2c(=O)n1CCc1ccccc1	none (no result: Beta apoptosis)
COC(=O)c1sccc1NC(=O)c1cc(-c2ccc(C)cc2)nc2ccccc12	none
O=C(/C=C/c1ccccc1)c1ccc2c(c1)OCCCCO2	none
N#CC1=C(N)OC2=C(C(=O)CC(c3ccccc3)C2)C1c1ccoc1 (configuration not stated)	none
O=C(Nc1nnc(-c2ccccc2Cl)o1)c1ccc(S(=O)(=O)N2CCCCCC2)cc1	SKKanGAS inh 107 (no result: Beta apoptosis)
CCOCCCn1c(SCC(=O)Nc2ccc(OC)cc2)nc2ccccc2c1=O	none
COc1ccc(N2CCN(C(CNC(=O)C(=O)NCCCn3ccnc3)c3cccnc3)CC2)cc1 (configuration not stated)	T cruzi repl 63
Cc1ccc(-n2c(O)c(C=Nc3ccc4c(c3)OCO4)c3ccccc3c2=O)cc1C	none
Cc1[nH]n2c(=O)cc(C(C)C)nc2c1-c1ccccc1	none
CC(C)(C)C(=O)COC(=O)C1=NN(c2ccccc2)C(=O)CC1	none
Cc1noc(C)c1C(=O)NNc1ccc(C(C)C)cc1	none
CCOC(=O)Cc1csc(NC(=O)C(NC(=O)C2CCCCC2)C(C)C)n1 (configuration not stated)	none
Cc1ccc(Sc2cc(C)nc(-c3ccccn3)n2)cc1	SKKanGAS inh 85, Beta apoptosis 87
COc1cccc(-c2nnc(NC(=O)c3cccc(F)c3)o2)c1	SKKanGAS inh 87
O=C1C=C(c2ccc(Cl)c(C(F)(F)F)c2)C[C@@H](c2ccc(F)cc2)C1	none (no result: Calb FLC, T cruzi repl, SKKanGAS inh)
c1cncc(-c2nnc(-c3cccnc3)nn2)c1	Beta apoptosis 108
O=C(NC(=S)Nc1ccc(Cl)cn1)C(c1ccccc1)c1ccccc1	SKKanGAS inh 77
COc1ccc(COc2cc(-c3cccc(OC)c3)nc3ccc(NC(=O)c4ccc(C)cc4)cc23)cc1	none
O=C(NCc1ccccn1)C(=O)Nc1nc(C23CC4CC(CC(C4)C2)C3)cs1	SKKanGAS inh 75.3
CN1CCN(c2oc(COc3ccc(-c4ccccc4)cc3)nc2C#N)CC1	T cruzi repl 77
COc1ccc(NC(=O)Cc2c(C)n(C(=O)c3ccc(Cl)cc3)c3ccc(OC)cc23)cc1	none
CCCCCCCCCCCC1=C(O)C(=O)C=C(O)C1=O	Calb FLC 92.3, SKKanGAS inh 101.9 (no result: Mdm2 MdmX PPI)
Cc1ccc(C(C)C)c(OCc2ccc(C(=O)N/N=C/c3ccc(O)cc3O)cc2)c1	CSC inhib 100.6, SKKanGAS inh 86.7, Beta apoptosis 116.5 (no result: Mdm2 MdmX PPI)
COCCN1C(=O)C(O)=C(C(=O)c2ccco2)C1c1cccc(Oc2ccccc2)c1 (configuration not stated)	Calb FLC 99

Screening data as filed in PubChem.
